Assay results published in ChEMBL document CHEMBL1148942, “Cucurbitane triterpenoids from Leucopaxillus gentianeus” (J Nat Prod, 2004).

How the values were obtained:
Type in all cases: functional, cell-based
[1] = test system: CAKI-1; test: Cytotoxicity against human Caki1 cells after 24 hrs by MTT assay; conditions: CAKI-1, 24 h
Method in brief: (§1)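 ATCC cells kept adherent at 37 °C, 5% CO2 (A549: F12K + 10% FBS; HepG2, MCF-7: MEM + 1 mM pyruvate + 10% FBS; CAKI 1: McCoy's + 10% FBS). Seeded and grown 24 h, then exposed 24 h to compounds in FBS-free medium (final DMSO 0.25%). PBS wash, MTT 0.5 mg/mL in phenol-red-free MEM for 3 h at 37 °C, formazan dissolved in DMSO, read at A540. Two experiments in triplicate; IC50 derived.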

[2] = test system: A549; test: Cytotoxicity against human A549 cells after 24 hrs by MTT assay; conditions: A549, 24 h; method in brief: as §1
[3] = test system: HepG2; test: Cytotoxicity against human HepG2 cells after 24 hrs by MTT assay; conditions: HepG2, 24 h; method in brief: as §1
[4] = test system: MCF7; test: Cytotoxicity against human MCF7 cells after 24 hrs by MTT assay; conditions: MCF7, 24 h; method in brief: as §1

Structure (SMILES) | IC50 [1] [µM] | IC50 [2] [µM] | IC50 [3] [µM] | IC50 [4] [µM]
CC(=O)OC(C)(C)/C=C/C(=O)[C@](C)(O)[C@H]1[C@H](O)C[C@@]2(C)[C@@H]3CC=C4[C@H](C[C@H](O)C(=O)C4(C)C)[C@]3(C)C(=O)C[C@]12C [CUCURBITACIN B] | 7.1 | 46.6 | 0.76 | 0.78
CC(=O)O[C@H](C[C@@H](OC(C)=O)C(C)(C)O)[C@@H](C)[C@H]1CC[C@@]2(C)[C@@H]3CC=C4[C@@H](CCC(=O)C4(C)C)[C@]3(C)CC[C@]12CO [LEUCOPAXILLONE A] | 108 | > 300 | 96.7 | 7.94
CC(=O)O[C@H](C[C@@H](OC(C)=O)C(C)(C)O)[C@@H](C)[C@H]1CC[C@@]2(C)[C@@H]3CC=C4[C@@H](CCC(=O)C4(C)C)[C@]3(C)[C@]3(O)C[C@]12CO3 [LEUCOPAXILLONE B] | 30.3 | 155 | 86.9 | 86.9
